High-throughput results: PubChem, The Scripps Research Institute Molecular Screening Center
Only some compounds are listed: those with a hit (about 1.5% of all), similar ones and a draw of the others.
OXTR agonist = agonists of human oxytocin receptor | P30559 | CHO-OTR cells, Fluo-8 calcium fluorescence; normalized: DMSO 0%, oxytocin 100% | activation, % at 3 µM | 320,000 tested, 0.32% active;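 active means activation above the mean of all tested compounds plus 3 SD, cutoff set per screening run, cut at about 20% in these data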;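 further: peak over basal fluorescence ratio from a 100 s FLIPR kinetic read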
OXTR potentiate = potentiators of human oxytocin receptor; CHO-OTR cells, Fluo-8 calcium fluorescence, potentiator mode; 0% = oxytocin EC15, 100% = EC100; P30559; AID 2445; activation, % at 3 µM; 320,000 tested, 0.061% active;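 active means activation above that plate's cutoff, the mean activation of tested compounds plus 3 SD, cut at about 6.6% in these data, passing the limit was not always enough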;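 further: 100% uses oxytocin at 75 nM as the full agonist control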
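Assay system: CHO cell line stably expressing human OTR | Also added: Oxytocin at about EC15, sub-maximal agonist stimulus | Times: Compound 6 min at room temperature before oxytocin, 100 s read | Measured by: Fluo-8 intracellular calcium fluorescence, ex 470-495, em 515-575 nm | Controls: EC15 oxytocin alone as 0%, 75 nM oxytocin as 100%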
M4 antag = antagonists of human muscarinic M4 receptor (CHRM4); CHO-hM4 cells, ACh EC80, Fluo-8 calcium fluorescence; inhibition, % at 3 µM; 360,000 tested, 0.73% active; AID 624125;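 active means inhibition above its plate's cutoff, the mean inhibition of sample wells plus 3 SD, cut at about 27% in these data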;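 further: 0% = acetylcholine EC80 with DMSO and 100% = DMSO without agonist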
M4 ag = agonists of human muscarinic M4 receptor (CHRM4); CHO-K1 hM4/Gqi5, Fluo-8 calcium fluorescence; vehicle 0%, full acetylcholine response 100%; activation, % at 3 µM; 360,000 tested, 0.14% active;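 active means activation above the run mean over all test wells plus 3 SD, cut at about 32% in these data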;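 further: peak over basal fluorescence ratio per well then scaled between controls; 0% = DMSO wells and 100% = acetylcholine at EC100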
M4 PAM = positive allosteric modulators of human muscarinic M4 receptor; AID 624126; CHO-K1 hM4/Gqi5, Fluo-8 calcium fluorescence, ACh EC20; 0% = ACh EC20, 100% = maximal ACh; P08173; activation, % at 3 µM; 360,000 tested, 0.4% active;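 active means activation above its plate's cutoff, the mean activation of sample wells plus 3 SD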
V1R ag counter = V1a receptor agonism, counter-screen for OXTR agonists | P37288 | CHO-V1R cells, Fluo-8 calcium fluorescence, agonist mode; 0% DMSO, 100% 3 nM vasopressin | activation, % at 3 µM | 320,000 tested, 0.25% active | AID 2797;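 active means activation above the mean activation of all tested compounds plus 3 SD, per screening run, cut at about 20% in these data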;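 further: signal is peak over basal fluorescence ratio across a 100 second FLIPR read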
Target sequence (P37288 whole entry, looked up): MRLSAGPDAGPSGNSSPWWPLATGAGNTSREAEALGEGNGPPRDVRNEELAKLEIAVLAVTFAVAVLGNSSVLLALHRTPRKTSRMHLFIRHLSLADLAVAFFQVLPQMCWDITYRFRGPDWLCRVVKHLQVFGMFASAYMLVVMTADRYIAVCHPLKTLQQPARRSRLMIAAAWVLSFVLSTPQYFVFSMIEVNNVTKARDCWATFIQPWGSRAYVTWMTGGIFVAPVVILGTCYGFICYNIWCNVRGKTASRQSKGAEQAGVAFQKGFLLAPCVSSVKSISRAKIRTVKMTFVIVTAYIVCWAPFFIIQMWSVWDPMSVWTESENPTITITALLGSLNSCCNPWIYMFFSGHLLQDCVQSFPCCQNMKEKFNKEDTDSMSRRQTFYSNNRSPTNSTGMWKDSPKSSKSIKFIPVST
Active calls of the source: *; x = not tested or not shown.

SMILES	OXTR agonist	OXTR potentiate	M4 antag	M4 ag	M4 PAM	V1R ag counter
CN1C(=O)/C(=C/c2ccccc2OCc2cccc(F)c2)N(C)C1=S	-0.3	-6.0	64.8*	-1.3	-23.5	0.7
Cc1ccc(N(C)S(=O)(=O)c2c[nH]c3ccc([N+](=O)[O-])cc23)cc1	5.6	-14.3	3.5	10.7	-7.4	5.2
CCCCn1c(=O)[nH]c2nc3cc(N)ccc3nc2c1=O	50.2*	-12.2	22.3	56.7*	-24.0	29.8*
Cc1cc(SCC(=O)c2cccs2)n2nc(C)c(-c3ccc(Cl)cc3)c2n1	0.6	-4.5	-3.5	1.4	23.2*	-0.5
Cc1ccc(S(=O)(=O)N2CCN(c3ccccc3)CC2)s1	-1.4	-6.0	6.8	0.6	2.1	-0.3
COc1ccc(-c2csc(N(CCCN(C)C)C(=O)c3ccccc3C)n2)cc1	7.9	-2.3	5.5	15.6	-11.3	4.4
CCc1ccccc1NC(=O)c1onc(C)c1Cl	-0.6	-3.3	55.1*	0.2	-16.0	-0.3
CCOc1ccc(NC(=O)Cc2ccc(NC3=NC4CS(=O)(=O)CC4S3)cc2)cc1 (stereo unspecified)	-0.8	-7.8	-7.9	15.5	-3.7	-0.7
CC(C)[N+](C)(C)CC#CC(O)(c1ccccc1)c1ccccc1	-0.6	-5.8	99.3*	0.9	-59.5	0.2
Nc1ccc2nc3c(=O)n(CCc4ccccc4)c(=O)[nH]c3nc2c1	95.6*	-21.5	17.7	44.9*	-17.6	69.3*
OC1(c2cccs2)CN(c2ccc(Cl)cc2)C2=[N+]1CCCS2 (stereo unspecified)	0.5	0.4	-1.1	1.2	2.3	0.3
Cc1cccc2sc(N(CCCN(C)C)C(=O)c3ccc(Cl)s3)nc12	3.8	-2.1	23.8	7.6	-48.5	0.4
CCOC(=O)C(CC)Sc1nc2c(cnn2-c2ccc(F)cc2)c(=O)[nH]1 (stereo unspecified)	-2.4	-9.0	0.5	-0.7	-0.3	-0.7
Cc1cccc(C(=O)NNC(=O)c2ccc(-c3ccccc3)cc2)c1	0.3	-3.4	-5.1	1.3	-0.4	1.2
CCc1nc2ccc(C(=O)NCCCn3ccnc3)cn2c1N(C)C(=O)c1cccc(OC)c1	x	x	-10.7	0.8	3.4	x
Cc1ccc(Cn2cc(CN3CC(N4CCSCC4)CS3(=O)=O)nn2)cc1 (stereo unspecified)	x	x	-16.4	0.3	11.8	x
O=C1C(=O)N(CCN2CCOCC2)C(c2ccncc2)/C1=C(/O)c1ccc2c(c1)OCO2 (stereo unspecified)	0.9	-1.9	6.4	0.6	4.2	0.9
CN(C)c1cc[n+](Cc2c(Cl)cccc2Cl)cc1	-0.3	-9.5	60.6*	0.8	-34.4	-0.4
CCOc1c(Cl)cc(CNCC(C)C)cc1Cl	1.0	-0.6	2.7	1.3	13.8	1.8
O=C(C1CC1)n1cc(C(=S)N2CCOCC2)c2ccccc21	-1.6	-6.3	1.0	3.5	20.8*	0.1
CC(=O)Nc1scc(C)c1-c1nc2ccccc2s1	-2.5	-7.5	-4.5	-0.5	-5.9	0.1
Fc1c(F)c(F)c(/C=N/NC(=S)Nc2cccnc2)c(F)c1F	-1.3	-0.1	-9.1	3.1	19.5*	0.0
Cc1ccccc1OCCC(=O)Nc1cc(S(=O)(=O)N2CCCCC2)ccc1N1CCN(C)CC1	x	x	21.0	55.9*	-9.3	x
C[C@@H]1CN([C@@H](C)CO)C(=O)CCCn2nncc2CO[C@H]1CN(C)Cc1cccnc1	x	x	-8.3	0.5	3.1	x
CCOC(=O)N1CCN(CC(=O)N2c3ccccc3CC2C)CC1 (stereo unspecified)	1.3	4.7	31.4*	0.9	-1.1	3.6
SMILES	OXTR agonist	OXTR potentiate	M4 antag	M4 ag	M4 PAM	V1R ag counter
COc1ccc(C(=O)/C=C2\C(=O)Nc3ccc(Br)cc32)cc1	x	x	26.6*	5.4	-8.7	x
CCCCCCC(=O)N1CCC(c2nc3c(nnn3Cc3ccccc3Cl)c(=O)[nH]2)CC1	-2.1	-2.0	-24.3	-1.6	0.9	-0.9
CC(=O)Nc1ccc2nc(-c3ccc(Br)o3)[nH]c2c1	-1.1	-5.8	-6.0	2.9	22.9*	-0.3
c1sc2[n+](c1C13CC4CC(CC(C4)C1)C3)CCS2	2.2	3.1	34.3*	0.1	-12.3	0.2
O=C(Nc1cc(Cl)cc2c1-c1ccc(Cl)cc1C2O)C(Cl)Cl (stereo unspecified)	x	x	-16.2	8.2	-0.3	x
Cc1cc(C)n2nc(CNS(=O)(=O)c3ccc(C(C)(C)C)cc3)nc2n1	x	x	-1.9	1.9	-1.0	x
O=C(CCCNS(=O)(=O)c1ccc(Cl)c(Cl)c1)NCCc1ccccn1	0.0	-2.7	-2.7	0.4	-5.0	0.8
CCN(C(=O)c1ccc(C(C)(C)C)cc1)c1nnc(Cn2nnc3ccccc32)s1	6.6	-18.6	29.0*	7.5	-9.7	4.8
COC(=O)c1ccc(/C=C(\C#N)c2nc3ccccc3s2)cc1	30.3*	-9.1	-1.8	5.8	2.2	23.7*
CC(=O)N1CCc2cc(S(=O)(=O)NC(CC(C)C)C(=O)N3CCCC3)ccc21 (stereo unspecified)	-0.5	-3.5	-2.7	1.7	-1.2	-0.3
C[N+]1(CC#CC(O)(c2ccccc2)c2ccccc2)CCCC1	0.0	-1.9	98.9*	0.3	-17.7	0.6
COc1cc(N2CCCC2)c(OC)cc1/C=C(/C#N)c1cccc(F)c1	20.7*	-11.6	-6.6	4.4	-0.3	20.5*
Cc1ccc(NC(=O)CCn2c(=S)oc3ccccc32)cc1	-2.3	-7.0	2.6	0.4	-4.7	-0.6
Nc1cccc(N2C(=O)c3cccc4c(N)ccc(c34)C2=O)c1	27.6*	-12.0	4.5	39.1*	-12.3	46.9*
Cc1cccc(N2C(=O)c3cccc4c(N(C)CCO)ccc(c34)C2=O)c1	52.5*	-12.6	21.3	38.2*	-24.6	37.8*
COc1cc([N+](=O)[O-])cc(/C=C2/SC(=S)N(Cc3ccccc3)C2=O)c1O	82.0*	-25.3	22.6	32.2*	-19.6	63.6*
CCOc1ccc(NC(C(=O)Nc2cccc(C(C)=O)c2)c2ccccc2)cc1 (stereo unspecified)	-1.4	-7.7	-1.5	2.8	-6.0	-0.5
O=C1NN=C2CCCCCCC12 (stereo unspecified)	x	x	90.6*	0.9	-11.6	x
CN1CCC(OC2c3ccccc3CCc3ccccc32)CC1	x	x	99.3*	2.7	-12.3	x
CC1CCc2nn(CC(=O)NCc3ccc(F)cc3)cc2C1 (stereo unspecified)	-1.3	-9.2	-2.4	-0.2	1.4	-1.0
CN(C1CCCCC1)S(=O)(=O)c1ccc2c(c1)c(=O)c(C(=O)NCCCN1CCCC1)cn2C	0.9	-3.2	26.7*	0.0	-15.8	0.5
Fc1ccc(-c2ccc3c(c2)C2CC3CCN2)cc1 (stereo unspecified)	x	x	-4.9	12.4	-10.5	x
